{
  "source": "ChEMBL document CHEMBL5724801",
  "about": "“EUbOPEN Chemogenomics Library - Multiplex” (2024)",
  "key": {"[1]": {"system": "HEK-293T", "assay": "Multiplex assay against HEK293T", "format": "toxicity, cell-based", "details": "human", "summary_of_the_method": "(§1)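 On a CQ1 microscope at 37°C and 5% CO2, live cells were imaged after compound addition. They had been stained at seeding with Hoechst33342, BioTracker Green Microtubule Cytoskeleton Dye, MitoTracker Red and Annexin V Alexa Fluor 680. CellPathfinder machine-learning gating assigned cells to Hoechst high-intensity objects or normal cells, normal cells to healthy, pyknosed or fragmented nuclei, and pyknosed cells to mitotic or apoptotic. Tubulin, mitochondrial-mass and membrane-permeability phenotypes are per cents of healthy-nucleus cells.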"}, "[2]": {"system": "U2OS", "assay": "Multiplex assay against U2OS", "format": "toxicity, cell-based", "details": "human", "summary_of_the_method": "as §1"}, "[3]": {"details": "24 h, 10 µM, compound concentration 10 uM"}, "[4]": {"details": "48 h, 1 µM, compound concentration 1 uM"}, "[5]": {"details": "48 h, 10 µM, compound concentration 10 uM"}, "[6]": {"details": "12 h, 1 µM, compound concentration 1 uM"}, "[7]": {"details": "12 h, 10 µM, compound concentration 10 uM"}, "[8]": {"details": "24 h, 1 µM, compound concentration 1 uM"}},
  "note": "Where “and” joins values, the source holds several entries; their conditions need not be identical. Identical values can stand only once.",
  "data": [
    {"compound": "NCCc1cn(S(=O)(=O)c2c(Cl)nc3sccn23)c2ccccc12.O=C(O)C(=O)O", "values": [
      {"measurement": "Population Apoptotic (%)", "setting": "[1]; [3]", "value": "74% and 75%"},
      {"measurement": "Population Fragmented Nuclei (%)", "setting": "[1]; [3]", "value": 14, "unit": "%"},
      {"measurement": "Population Healthy Nuclei (%)", "setting": "[1]; [3]", "value": "37% and 62%"},
      {"measurement": "Population Hoechst High Intensity Objects (%)", "setting": "[1]; [3]", "value": 34, "unit": "%"},
      {"measurement": "Population Membrane Permeable-Phenotype (%)", "setting": "[1]; [3]", "value": 2, "unit": "%"},
      {"measurement": "Population Mitochondria Different-Phenotype (%)", "setting": "[1]; [3]", "value": "83% and 95%"},
      {"measurement": "Population Mitotic Cells (%)", "setting": "[1]; [3]", "value": "25% and 24%"},
      {"measurement": "Population Normal (%)", "setting": "[1]; [3]", "value": 65, "unit": "%"},
      {"measurement": "Population Pyknosed Nuclei (%)", "setting": "[1]; [3]", "value": "48% and 22%"},
      {"measurement": "Population Tubulin-Different-Phenotype (%)", "setting": "[1]; [3]", "value": "44% and 76%"},
      {"measurement": "Total Cell Count", "setting": "[1]; [3]", "value": "310 and 195"},
      {"measurement": "Population Apoptotic (%)", "setting": "[1]; [4]", "value": "23% and 47%"},
      {"measurement": "Population Fragmented Nuclei (%)", "setting": "[1]; [4]", "value": "16% and 12%"},
      {"measurement": "Population Healthy Nuclei (%)", "setting": "[1]; [4]", "value": "77% and 82%"},
      {"measurement": "Population Hoechst High Intensity Objects (%)", "setting": "[1]; [4]", "value": "3% and 5%"},
      {"measurement": "Population Membrane Permeable-Phenotype (%)", "setting": "[1]; [4]", "value": "0% and 1%"},
      {"measurement": "Population Mitochondria Different-Phenotype (%)", "setting": "[1]; [4]", "value": "22% and 23%"},
      {"measurement": "Population Mitotic Cells (%)", "setting": "[1]; [4]", "value": "76% and 52%"},
      {"measurement": "Population Normal (%)", "setting": "[1]; [4]", "value": "96% and 94%"},
      {"measurement": "Population Pyknosed Nuclei (%)", "setting": "[1]; [4]", "value": "6% and 5%"},
      {"measurement": "Population Tubulin-Different-Phenotype (%)", "setting": "[1]; [4]", "value": "19% and 14%"},
      {"measurement": "Total Cell Count", "setting": "[1]; [4]", "value": "972 and 678"},
      {"measurement": "Population Apoptotic (%)", "setting": "[1]; [5]", "value": "53% and 78%"},
      {"measurement": "Population Fragmented Nuclei (%)", "setting": "[1]; [5]", "value": "27% and 19%"},
      {"measurement": "Population Healthy Nuclei (%)", "setting": "[1]; [5]", "value": "24% and 47%"},
      {"measurement": "Population Hoechst High Intensity Objects (%)", "setting": "[1]; [5]", "value": "62% and 47%"},
      {"measurement": "Population Membrane Permeable-Phenotype (%)", "setting": "[1]; [5]", "value": "11% and 1%"},
      {"measurement": "Population Mitochondria Different-Phenotype (%)", "setting": "[1]; [5]", "value": "74% and 75%"},
      {"measurement": "Population Mitotic Cells (%)", "setting": "[1]; [5]", "value": "46% and 21%"},
      {"measurement": "Population Normal (%)", "setting": "[1]; [5]", "value": "37% and 52%"},
      {"measurement": "Population Pyknosed Nuclei (%)", "setting": "[1]; [5]", "value": "47% and 33%"},
      {"measurement": "Population Tubulin-Different-Phenotype (%)", "setting": "[1]; [5]", "value": "55% and 52%"},
      {"measurement": "Total Cell Count", "setting": "[1]; [5]", "value": "294 and 212"},
      {"measurement": "Population Apoptotic (%)", "setting": "[2]; [6]", "value": "66% and 81%"},
      {"measurement": "Population Fragmented Nuclei (%)", "setting": "[2]; [6]", "value": "30% and 17%"},
      {"measurement": "Population Healthy Nuclei (%)", "setting": "[2]; [6]", "value": "58% and 72%"},
      {"measurement": "Population Hoechst High Intensity Objects (%)", "setting": "[2]; [6]", "value": 1, "unit": "%"},
      {"measurement": "Population Membrane Permeable-Phenotype (%)", "setting": "[2]; [6]", "value": "9% and 4%"},
      {"measurement": "Population Mitochondria Different-Phenotype (%)", "setting": "[2]; [6]", "value": "6% and 8%"},
      {"measurement": "Population Mitotic Cells (%)", "setting": "[2]; [6]", "value": "33% and 18%"},
      {"measurement": "Population Normal (%)", "setting": "[2]; [6]", "value": 98, "unit": "%"},
      {"measurement": "Population Pyknosed Nuclei (%)", "setting": "[2]; [6]", "value": "10% and 9%"},
      {"measurement": "Population Tubulin-Different-Phenotype (%)", "setting": "[2]; [6]", "value": 6, "unit": "%"},
      {"measurement": "Total Cell Count", "setting": "[2]; [6]", "value": "280 and 116"},
      {"measurement": "Population Apoptotic (%)", "setting": "[2]; [7]", "value": "71% and 82%"},
      {"measurement": "Population Fragmented Nuclei (%)", "setting": "[2]; [7]", "value": "26% and 20%"},
      {"measurement": "Population Healthy Nuclei (%)", "setting": "[2]; [7]", "value": "42% and 53%"},
      {"measurement": "Population Hoechst High Intensity Objects (%)", "setting": "[2]; [7]", "value": "5% and 4%"},
      {"measurement": "Population Membrane Permeable-Phenotype (%)", "setting": "[2]; [7]", "value": "42% and 30%"},
      {"measurement": "Population Mitochondria Different-Phenotype (%)", "setting": "[2]; [7]", "value": "60% and 71%"},
      {"measurement": "Population Mitotic Cells (%)", "setting": "[2]; [7]", "value": "28% and 17%"},
      {"measurement": "Population Normal (%)", "setting": "[2]; [7]", "value": "94% and 95%"},
      {"measurement": "Population Pyknosed Nuclei (%)", "setting": "[2]; [7]", "value": "30% and 26%"},
      {"measurement": "Population Tubulin-Different-Phenotype (%)", "setting": "[2]; [7]", "value": "59% and 50%"},
      {"measurement": "Total Cell Count", "setting": "[2]; [7]", "value": "221 and 115"},
      {"measurement": "Population Apoptotic (%)", "setting": "[2]; [8]", "value": "69% and 78%"},
      {"measurement": "Population Fragmented Nuclei (%)", "setting": "[2]; [8]", "value": "25% and 20%"},
      {"measurement": "Population Healthy Nuclei (%)", "setting": "[2]; [8]", "value": "66% and 70%"},
      {"measurement": "Population Hoechst High Intensity Objects (%)", "setting": "[2]; [8]", "value": 1, "unit": "%"},
      {"measurement": "Population Membrane Permeable-Phenotype (%)", "setting": "[2]; [8]", "value": "6% and 9%"},
      {"measurement": "Population Mitochondria Different-Phenotype (%)", "setting": "[2]; [8]", "value": "5% and 7%"},
      {"measurement": "Population Mitotic Cells (%)", "setting": "[2]; [8]", "value": "30% and 21%"},
      {"measurement": "Population Normal (%)", "setting": "[2]; [8]", "value": 98, "unit": "%"},
      {"measurement": "Population Pyknosed Nuclei (%)", "setting": "[2]; [8]", "value": "8% and 9%"},
      {"measurement": "Population Tubulin-Different-Phenotype (%)", "setting": "[2]; [8]", "value": "3% and 7%"},
      {"measurement": "Total Cell Count", "setting": "[2]; [8]", "value": "326 and 151"},
      {"measurement": "Population Apoptotic (%)", "setting": "[2]; [3]", "value": "83% and 86%"},
      {"measurement": "Population Fragmented Nuclei (%)", "setting": "[2]; [3]", "value": "29% and 20%"},
      {"measurement": "Population Healthy Nuclei (%)", "setting": "[2]; [3]", "value": "38% and 46%"},
      {"measurement": "Population Hoechst High Intensity Objects (%)", "setting": "[2]; [3]", "value": "6% and 3%"},
      {"measurement": "Population Membrane Permeable-Phenotype (%)", "setting": "[2]; [3]", "value": 26, "unit": "%"},
      {"measurement": "Population Mitochondria Different-Phenotype (%)", "setting": "[2]; [3]", "value": "63% and 67%"},
      {"measurement": "Population Mitotic Cells (%)", "setting": "[2]; [3]", "value": "16% and 13%"},
      {"measurement": "Population Normal (%)", "setting": "[2]; [3]", "value": "93% and 96%"},
      {"measurement": "Population Pyknosed Nuclei (%)", "setting": "[2]; [3]", "value": "31% and 33%"},
      {"measurement": "Population Tubulin-Different-Phenotype (%)", "setting": "[2]; [3]", "value": "26% and 38%"},
      {"measurement": "Total Cell Count", "setting": "[2]; [3]", "value": "240 and 116"},
      {"measurement": "Population Apoptotic (%)", "setting": "[2]; [4]", "value": "81% and 85%"},
      {"measurement": "Population Fragmented Nuclei (%)", "setting": "[2]; [4]", "value": 21, "unit": "%"},
      {"measurement": "Population Healthy Nuclei (%)", "setting": "[2]; [4]", "value": "70% and 66%"},
      {"measurement": "Population Hoechst High Intensity Objects (%)", "setting": "[2]; [4]", "value": "1% and 6%"},
      {"measurement": "Population Membrane Permeable-Phenotype (%)", "setting": "[2]; [4]", "value": "5% and 10%"},
      {"measurement": "Population Mitochondria Different-Phenotype (%)", "setting": "[2]; [4]", "value": "4% and 7%"},
      {"measurement": "Population Mitotic Cells (%)", "setting": "[2]; [4]", "value": "18% and 14%"},
      {"measurement": "Population Normal (%)", "setting": "[2]; [4]", "value": "98% and 93%"},
      {"measurement": "Population Pyknosed Nuclei (%)", "setting": "[2]; [4]", "value": "8% and 12%"},
      {"measurement": "Population Tubulin-Different-Phenotype (%)", "setting": "[2]; [4]", "value": "2% and 7%"},
      {"measurement": "Total Cell Count", "setting": "[2]; [4]", "value": "454 and 182"},
      {"measurement": "Population Apoptotic (%)", "setting": "[2]; [5]", "value": 92, "unit": "%"},
      {"measurement": "Population Fragmented Nuclei (%)", "setting": "[2]; [5]", "value": "37% and 29%"},
      {"measurement": "Population Healthy Nuclei (%)", "setting": "[2]; [5]", "value": "27% and 34%"},
      {"measurement": "Population Hoechst High Intensity Objects (%)", "setting": "[2]; [5]", "value": 7, "unit": "%"},
      {"measurement": "Population Membrane Permeable-Phenotype (%)", "setting": "[2]; [5]", "value": "25% and 42%"},
      {"measurement": "Population Mitochondria Different-Phenotype (%)", "setting": "[2]; [5]", "value": "56% and 65%"},
      {"measurement": "Population Mitotic Cells (%)", "setting": "[2]; [5]", "value": 7, "unit": "%"},
      {"measurement": "Population Normal (%)", "setting": "[2]; [5]", "value": 92, "unit": "%"},
      {"measurement": "Population Pyknosed Nuclei (%)", "setting": "[2]; [5]", "value": 35, "unit": "%"},
      {"measurement": "Population Tubulin-Different-Phenotype (%)", "setting": "[2]; [5]", "value": "25% and 42%"},
      {"measurement": "Total Cell Count", "setting": "[2]; [5]", "value": "241 and 127"}
    ]}
  ]
}
